We go through 1 compound from ChEMBL document CHEMBL1156269, “Biological and biophysical properties of the histone deacetylase inhibitor suberoylanilide hydroxamic acid are affected by the presence of short alkyl groups on the phenyl ring” (J Med Chem, 2010).

Molecules are shown by their SMILES. Calls of active or inactive are those of the source. The calls are words filed in the database; no cut-off is given here.

The experiment deals with Caco-2. Description: Induction of P21WAF1 gene expression in human Caco-2 cells at 5 uM after 24 hrs by Western blotting. Format: functional, cell-based. The essentials: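 Caco-2 cells were plated at 3×10⁵/well one day before treatment, then exposed for 24 h at 1 or 5 μM. Cells were scraped into PBS and protein was quantified. Equal protein was run on 12% SDS-PAGE and transferred to nitrocellulose. Blots were probed with mouse anti-p21 (1/1000, milk buffer) and an HRP secondary, with chemiluminescent detection; actin served as loading check.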

Take `O=C(CCCCCCC(=O)Nc1ccccc1)NO`: the outcome was inactive.
